The target of one data set is T1, Tyrosinase (Agaricus bisporus, UniProt O42713).
T1 sequence (O42713 whole entry): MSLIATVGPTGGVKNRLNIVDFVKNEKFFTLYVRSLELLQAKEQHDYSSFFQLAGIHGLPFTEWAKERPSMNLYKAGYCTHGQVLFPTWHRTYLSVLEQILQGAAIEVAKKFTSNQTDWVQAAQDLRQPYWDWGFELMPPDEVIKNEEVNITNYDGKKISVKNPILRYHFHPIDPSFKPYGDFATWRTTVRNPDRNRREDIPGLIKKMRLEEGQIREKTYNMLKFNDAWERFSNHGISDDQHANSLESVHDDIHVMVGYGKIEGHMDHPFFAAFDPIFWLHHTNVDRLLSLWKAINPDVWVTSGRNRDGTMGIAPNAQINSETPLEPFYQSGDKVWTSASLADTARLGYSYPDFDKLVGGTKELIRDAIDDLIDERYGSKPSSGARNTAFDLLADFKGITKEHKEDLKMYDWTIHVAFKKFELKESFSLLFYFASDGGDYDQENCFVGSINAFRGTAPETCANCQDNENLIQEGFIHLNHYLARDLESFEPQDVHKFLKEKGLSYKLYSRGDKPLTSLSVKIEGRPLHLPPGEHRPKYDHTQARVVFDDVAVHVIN
The experiment in a line: Inhibition of mushroom tyrosinase using L-tyrosine as substrate incubated for 30 mins by spectrophotometric method. The gist of the method:
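Mushroom tyrosinase with test sample (final 25 µM) in substrate mix of 14.7 mM potassium phosphate buffer and 293 µM L-tyrosine (1:1, v/v), incubated 30 min at 37 °C. Dopachrome absorbance read at 450 nm; % inhibition calculated against untreated control. Kojic acid 25 µM and arbutin 400 µM as positive controls. Triplicate; means ± SEM.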

Data set [1] deals with T2, Tyrosinase (Agaricus bisporus) (UniProt O42713).
T2 sequence (whole entry): T1 sequence (O42713 whole entry)
The experiment in a line: Competitive inhibition of mushroom tyrosinase at 10 to 40 nM using varying levels of L-tyrosine as substrate by Lineweaver-Burk plot analysis. The gist of the method:
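Mushroom tyrosinase (200 units) with inhibitor at 10, 20 and 40 nM and L-tyrosine 0.03125 to 16 mM, in 50 mM potassium phosphate pH 6.5. Initial dopachrome formation rate taken as ΔOD475/min. Km and Vmax from Lineweaver–Burk plots (1/V vs 1/[S]); Ki from modified Michaelis–Menten equation. Triplicate.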

Data set [2] has as its target T2, Tyrosinase (Agaricus bisporus). The experiment in a line: Potency index, ratio of compound effect to kojic acid effect for inhibition of mushroom tyrosinase at 25 uM using L-tyrosine as substrate.
Data set [3] concerns B16-F10. Kind of data set: Cytotoxicity against mouse B16F10 cells assessed as reduction in cell viability at 5 to 25 uM after 24 hrs by WST8 assay. The format is cell-based. The settings on record: b16-f10, 24 h. The gist of the method: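 Murine B16F10 cells in DMEM with 10% FBS and penicillin/streptomycin at 37 °C, 5% CO2, in 96-well plates. Pre-cultured cells exposed to 0, 5, 10 or 25 µM for 24 h. WST-8 reagent then added for 30 min to 2 h, absorbance read at 450 nm, viability given as % of control. Triplicate; means ± SEM.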

The target in data set [4] is T3, Tyrosinase (Mus musculus) (UniProt P11344).
T3 sequence (whole entry): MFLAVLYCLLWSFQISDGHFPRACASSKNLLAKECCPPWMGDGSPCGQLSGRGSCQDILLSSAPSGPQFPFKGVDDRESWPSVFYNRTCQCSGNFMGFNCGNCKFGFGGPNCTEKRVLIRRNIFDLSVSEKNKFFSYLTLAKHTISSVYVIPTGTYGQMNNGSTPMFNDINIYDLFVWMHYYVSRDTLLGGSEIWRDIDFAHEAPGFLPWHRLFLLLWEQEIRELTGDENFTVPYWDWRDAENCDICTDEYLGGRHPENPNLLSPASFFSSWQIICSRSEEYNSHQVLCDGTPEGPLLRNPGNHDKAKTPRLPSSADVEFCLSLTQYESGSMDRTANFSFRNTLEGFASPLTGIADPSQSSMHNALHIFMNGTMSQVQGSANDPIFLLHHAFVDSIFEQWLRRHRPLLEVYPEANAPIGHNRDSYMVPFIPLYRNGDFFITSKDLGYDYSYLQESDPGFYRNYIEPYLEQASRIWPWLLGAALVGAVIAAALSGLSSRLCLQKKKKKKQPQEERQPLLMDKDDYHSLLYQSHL
The experiment in a line: Inhibition of tyrosinase in alpha-MSH-stimulated mouse B16F10 cells assessed as reduction in dopachrome production using L-DOPA as substrate measured after 24 hrs by spectrophotometric method. The method in brief: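 B16F10 cells activated with 1 µM α-MSH, then given 0, 5, 10 or 25 µM test agent or 25 µM kojic acid for 24 h. Cells washed with PBS and lysed in 50 mM PBS pH 6.8 with 0.1 mM PMSF and 1% Triton X-100. Lysate frozen at -80 °C for 30 min, spun 12,000 rpm 30 min at 4 °C. Supernatant (80 µL) mixed with 20 µL 10 mM L-dopa, 37 °C for 30 min, OD read at 500 nm. Triplicate.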

For data set [5], the system named is B16-F10. Kind of data set: Antimelanogenic activity in alpha-MSH-stimulated mouse B16F10 cells assessed as reduction in melanin content at 25 uM treated at 24 hrs post alpha-MSH stimulation and measured after 24 hrs relative to control. The format is functional. On the set-up: scale not given: the % may be the effect or the level left. The method in brief: (§1)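 Cells grown in 24-well plates for 24 h, then stimulated with 1 µM α-MSH and treated with 0, 5, 10 or 25 µM test agent (kojic acid 25 µM as reference) for 24 h. Washed with PBS, melanin dissolved in 200 µL 1N NaOH, absorbance read at 405 nm. Triplicate; means ± SEM, one-way ANOVA with Tukey's test.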

For data set [6], the system named is B16-F10. Kind of data set: Antimelanogenic activity in alpha-MSH-stimulated mouse B16F10 cells assessed as reduction in melanin content treated at 24 hrs post alpha-MSH stimulation and measured after 24 hrs. In kind it is functional, cell-based. The method in brief:
as §1

The target in data set [7] is T2, Tyrosinase (Agaricus bisporus). The settings on record: at 25 µM.

Activity calls are given as the source filed them. The rule behind the calls is not given here.

For orientation: IC50 means the concentration needed to halve the response being measured. A word on the inhibition: it is the drop in the measured response relative to a control, in per cent. `CCN(CC)C(=O)/C=C/c1ccc(O)cc1O` had a 50% inhibitory concentration (IC50) on Tyrosinase of 11.2 nM. Moreover, the inhibition result in data set [1] is “Active”. For the same molecule, the Ratio in data set [2] was 3. Further, the results for the Activity result in the data set with B16-F10 [3], with B16-F10 [5] and in the data set on B16-F10 [6] were “Non-Toxic”, 78.07% and “Dose-dependent effect”, respectively. In addition, the inhibition entry in data set [4] was “Dose-dependent effect”; in data set [7] it was 96.2%.
The molecule `CCN(CC)C(=O)/C=C/c1ccc(O)c(OC)c1` returned an inhibition in data set [7] of 61.9%.
`O=C(/C=C/c1ccc(O)c(O)c1)NCc1ccccc1` showed an inhibition in data set [7] of 10%.
As for `COc1cc(/C=C/C(=O)NCc2ccccc2)ccc1O`, the Ratio in data set [2] was found to be 3. Besides, the Activity entry in the data set with B16-F10 [3] is “Non-Toxic”; in the data set with B16-F10 [5], 80.43%; with B16-F10 [6] it was “Dose-dependent effect”. The inhibition entry in data set [4] was “Dose-dependent effect”; in data set [7], 82.9%.
The molecule `COc1ccc(C2CC(=O)Nc3ccccc32)cc1O` (configuration not stated) came in with an inhibition in data set [7] of 25.9%.
Still for that read-out and setting: the result for `O=C(/C=C/c1ccc(O)c(O)c1)Nc1ccccc1` reads “inactive”.
As for `O=C(/C=C/c1ccc(O)cc1O)NCc1ccccc1`, the Ratio in data set [2] turned out to be 3. For the same molecule, the Activity entry in the data set on B16-F10 [3] was “Non-Toxic”; in the data set on B16-F10 [5] it was 65.84%; in the data set on B16-F10 [6] it was “Dose-dependent effect”. Besides, the inhibition result in data set [4] was “Dose-dependent effect”; in data set [7] it was 85.4%.
Turning to `COc1cc(/C=C/C(=O)Nc2ccccc2)ccc1O`, in data set [7], the inhibition worked out at 59%.
Still for that read-out and setting: the result for `O=C(/C=C/c1ccc(O)cc1)NCc1ccccc1` reads “inactive”; that for `COc1ccc(/C=C/C(=O)Nc2ccccc2)cc1O`, 29.7%; that for `CCN(CC)C(=O)/C=C/c1ccc(OC)c(O)c1`, 20.7%.
As for `O=C(/C=C/c1ccc(O)cc1O)Nc1ccccc1`, the IC50 against Tyrosinase stood at 25.6 nM. The inhibition entry in data set [1] was “Active”. Further, the Ratio in data set [2] is 3. Moreover, the Activity entry with B16-F10 [3] is “Non-Toxic”; in the data set on B16-F10 [5], 63.97%; in the data set with B16-F10 [6], “Dose-dependent effect”. Moreover, the inhibition result in data set [4] is “Dose-dependent effect”.
For the molecule `CCN(CC)C(=O)/C=C/c1ccc(O)c(O)c1`, the inhibition result in data set [7] is “inactive”.
Same read-out and setting: the result for `O=C1CC(c2ccc(O)c(O)c2)c2ccccc2N1` (configuration not stated) reads “inactive”.
In the case of `COc1cc(C2CC(=O)Nc3ccccc32)ccc1O` (configuration not stated), the inhibition entry in data set [7] is “inactive”.
`COc1ccc(/C=C/C(=O)NCc2ccccc2)cc1O` came in with an inhibition in data set [7] of 31.5%.
In the case of `O=c1cc(CO)occ1O` [KOJIC ACID], in the data set on B16-F10 [5], the Activity was 44.26%.
Regarding `O=C1CC(c2ccc(O)cc2)c2ccccc2N1` (configuration not stated), the inhibition entry in data set [7] is “inactive”.
Take `CCN(CC)C(=O)/C=C/c1ccc(O)cc1`: the inhibition result in data set [7] was “inactive”.

The record behind these values is ChEMBL document CHEMBL4325856, “Synthesis of cinnamic amide derivatives and their anti-melanogenic effect in α-MSH-stimulated B16F10 melanoma cells” (Eur J Med Chem, 2019).
